Converted amounts (≈) assume the structure as drawn.

For data set [1], the system named is Nakaseomyces glabratus. Kind of data set: Antifungal activity against Candida glabrata ATCC 90030 WTBF-86 by microbroth dilution method. It is filed as functional. A digest of the protocol: (§1)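 CLSI microbroth dilution in RPMI 1640 with L-glutamine. MIC values are geometric means of three independent assays.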
Background: In broth dilution the organism is exposed to a series of concentrations in liquid medium.

Data set [2] relates to HeLa. Description: Cytotoxicity against human HeLa cells assessed as cell viability after 72 hrs by MTS assay. It is filed as cell-based.
In data set [3] the test system is Candida parapsilosis. Kind of data set: Antifungal activity against Candida parapsilosis ATCC 90018 WTBF-88 by microbroth dilution method. It is filed as functional. As to conditions: Lodderomyces parapsilosis. Put shortly:
as §1

Data set [4] deals with Candida albicans. Description: Antifungal activity against Candida albicans WTBF-50 by microbroth dilution method. It is filed as functional. A digest of the protocol:
as §1

Data set [5] deals with Cryptococcus neoformans. Description: Antifungal activity against Cryptococcus neoformans Cn18 (Serotype C) WTBF-106 by microbroth dilution method. The format is functional. A digest of the protocol: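 Microbroth dilution per the CLSI protocol, run in Sabouraud Dextrose Broth in place of RPMI. MIC values are geometric means of three independent assays.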
In data set [6] the test system is Pichia kudriavzevii. Kind of data set: Antifungal activity against Candida krusei WTBF-51 by microbroth dilution method. The format is functional.
Data set [7] is described as follows: Metabolic stability in liver microsomes (unknown origin). The format is ADME. (Liver microsomes are vesicles of endoplasmic reticulum, rich in cytochrome P450 enzymes.)

For the molecule `CC(=O)O.c1cc2cc(-c3ccc4cc(C5=NCCCN5)[nH]c4c3)sc2cc1C1=NCCCN1`, the MIC (usually the least concentration at which growth counts as inhibited) turned out to be 5.04 µg/mL in data set [1]; 2 µg/mL in data set [3]; 3.17 µg/mL in data set [4]; 4 µg/mL in data set [5]; 16 µg/mL in data set [6]. Also, the CC50 – broadly, the concentration that lowers cell viability or growth by half – in data set [2] was 27.5 µg/mL. The Stability entry in data set [7] was “Stable”.
Regarding `N=C(NC1CCC(O)CC1)c1ccc2cc(-c3ccc(-c4cc5ccc(C(=N)NC6CCC(O)CC6)cc5[nH]4)cc3)[nH]c2c1.O=C(O)C(F)(F)F` (configuration not stated), the MIC in data set [1] came out at 4 µg/mL; in data set [3], 2 µg/mL; in data set [4] it was 2.52 µg/mL; in data set [5], 2.48 µg/mL; in data set [6], 4 µg/mL. Also, the CC50 in data set [2] worked out at 29.8 µg/mL. The Stability entry in data set [7] is recorded as “Stable”.
As for `CC(=O)O.c1cc2cc(-c3ccc(-c4ccn5cc(C6=NCCCN6)nc5c4)cc3)[nH]c2cc1C1=NCCCN1`, the MIC in data set [1] turned out to be 0.13 µg/mL; in data set [3], 0.31 µg/mL; in data set [4], 0.79 µg/mL; in data set [5], 0.5 µg/mL; in data set [6] it was 1 µg/mL. Further, in data set [2], the CC50 amounted to 13.4 µg/mL. In data set [7], the Stability entry is recorded as “Stable”.
With `c1cc2cc(CCCCc3cc4ccc(C5=NCCCN5)cc4[nH]3)[nH]c2cc1C1=NCCCN1`, the MIC in data set [1] was 1 µg/mL (≈ 2.21 µM); in data set [3], at least 32 µg/mL; in data set [4], at least 32 µg/mL; in data set [5], 1.59 µg/mL (≈ 3.51 µM); in data set [6], at least 32 µg/mL. In addition, the CC50 in data set [2] is 14.7 µg/mL (≈ 32.5 µM). The Stability entry in data set [7] is “Stable”.
Consider `N=C(NCCO)c1ccc2cc(-c3ccc(-c4cc5ccc(C(=N)NCCO)cc5[nH]4)cc3)[nH]c2c1.O=C(O)C(F)(F)F`, for which the MIC was 0.13 µg/mL in data set [1]; 0.25 µg/mL in data set [3]; 0.25 µg/mL in data set [4]; 1.97 µg/mL in data set [5]; 1.59 µg/mL in data set [6]. Also, the CC50 in data set [2] was 14 µg/mL. For the same molecule, in data set [7], the Stability entry is “Stable”.
Regarding `CC(=O)O.c1cc2nc(-c3ccc(-c4ccc5cc(C6=NCCCN6)oc5c4)cc3)cn2cc1C1=NCCCN1`, the MIC in data set [1] stood at 0.31 µg/mL; in data set [3], 2 µg/mL; in data set [4] it was 2 µg/mL; in data set [5] it was 2 µg/mL; in data set [6], 8 µg/mL. Moreover, the CC50 in data set [2] was 25.5 µg/mL. Further, in data set [7], the Stability entry was “Stable”.
For the molecule `O=C(O)C(F)(F)F.OC1CN=C(c2ccc3cc(-c4ccc(-c5cc6ccc(C7=NCC(O)CN7)cc6[nH]5)cc4)[nH]c3c2)NC1` (configuration not stated), the MIC in data set [1] was 0.16 µg/mL; in data set [3], 0.31 µg/mL; in data set [4], 0.5 µg/mL; in data set [5], 0.06 µg/mL; in data set [6], 12.7 µg/mL. Moreover, the CC50 in data set [2] is over 80 µg/mL. The Stability entry in data set [7] is “Stable”.
In the case of `c1cc2cc(CCCc3cc4ccc(C5=NCCCN5)cc4[nH]3)[nH]c2cc1C1=NCCCN1`, the MIC in data set [1] amounted to 12.7 µg/mL (≈ 29 µM); in data set [3] it was 32 µg/mL (≈ 73 µM); in data set [4], 22.6 µg/mL (≈ 51.6 µM); in data set [5] it was 16 µg/mL (≈ 36.5 µM); in data set [6], 32 µg/mL (≈ 73 µM). Moreover, in data set [2], the CC50 is 80.3 µg/mL (≈ 183 µM). Further, the Stability result in data set [7] is “Stable”.
In the case of `Cl.N=C(N)c1ccc2cc(-c3ccc(-c4cc5ccc(C(=N)N)cc5[nH]4)cc3)[nH]c2c1`, the MIC in data set [1] turned out to be 4 µg/mL; in data set [3], 2 µg/mL; in data set [4] it was 16 µg/mL; in data set [5], 3.13 µg/mL; in data set [6], 2 µg/mL. For the same molecule, the CC50 in data set [2] was determined as 7 µg/mL. For the same molecule, in data set [7], the Stability result was “Stable”.
On to `CC1CNC(c2ccc3cc(-c4ccc(-c5cc6ccc(C7=NC(C)CN7)cc6[nH]5)cc4)[nH]c3c2)=N1.O=C(O)C(F)(F)F` (configuration not stated), for which the MIC in data set [1] came out at 0.25 µg/mL; in data set [3], 0.4 µg/mL; in data set [4] it was 0.79 µg/mL; in data set [5] it was 0.25 µg/mL; in data set [6], 0.79 µg/mL. For the same molecule, in data set [2], the CC50 turned out to be 66.5 µg/mL. The Stability result in data set [7] was “Stable”.
In the case of `CC1(C)CN=C(c2ccc3cc(-c4ccc(-c5cc6ccc(C7=NCC(C)(C)CN7)cc6[nH]5)cc4)[nH]c3c2)NC1.O=C(O)C(F)(F)F`, the minimum inhibitory concentration (MIC) in data set [1] is 2 µg/mL; in data set [3], 8 µg/mL; in data set [4] it was 4 µg/mL; in data set [5], 3.13 µg/mL; in data set [6] it was 4 µg/mL. Besides, the CC50 in data set [2] is 8 µg/mL. The Stability result in data set [7] was “Stable”.
For the molecule `CC(=O)O.c1cc2cc(-c3ccc4oc(C5=NCCCN5)cc4c3)[nH]c2cc1C1=NCCCN1`, the MIC in data set [1] turned out to be 1 µg/mL; in data set [3], 0.5 µg/mL; in data set [4], 0.4 µg/mL; in data set [5] it was 1 µg/mL; in data set [6] it was 4 µg/mL. Also, the CC50 in data set [2] was determined as 50.5 µg/mL. The Stability entry in data set [7] is given as “Stable”.
`CC(=O)O.c1cc2cc(-c3ccc4nc(C5=NCCCN5)cn4c3)[nH]c2cc1C1=NCCCN1`: the MIC turned out to be 0.16 µg/mL in data set [1]; 1 µg/mL in data set [3]; 1 µg/mL in data set [4]; 6.25 µg/mL in data set [5]; 1.26 µg/mL in data set [6]. The CC50 in data set [2] was determined as 91.9 µg/mL. For the same molecule, the Stability result in data set [7] is recorded as “Stable”.
As to `FC1CN=C(c2ccc3cc(-c4ccc(-c5cc6ccc(C7=NCC(F)CN7)cc6[nH]5)cc4)[nH]c3c2)NC1.O=C(O)C(F)(F)F` (configuration not stated), the MIC in data set [1] is 0.13 µg/mL; in data set [3] it was 0.25 µg/mL; in data set [4] it was 0.5 µg/mL; in data set [5], 0.25 µg/mL; in data set [6] it was 0.25 µg/mL. The CC50 in data set [2] worked out at 13.9 µg/mL. In addition, the Stability entry in data set [7] is “Stable”.
Regarding `N=C(NCCN1CCOCC1)c1ccc2cc(-c3ccc(-c4cc5ccc(C(=N)NCCN6CCOCC6)cc5[nH]4)cc3)[nH]c2c1.O=C(O)C(F)(F)F`, the MIC is 2 µg/mL in data set [1]; 2 µg/mL in data set [3]; 2.52 µg/mL in data set [4]; 2.48 µg/mL in data set [5]; 2 µg/mL in data set [6]. For the same molecule, the CC50 in data set [2] was found to be 24.9 µg/mL. Also, in data set [7], the Stability result is reported as “Stable”.
For the molecule `CC(=O)O.c1cc2cc(-c3cnc(-c4cc5ccc(C6=NCCCN6)cc5[nH]4)nc3)[nH]c2cc1C1=NCCCN1`, the MIC in data set [1] was at most 0.03 µg/mL; in data set [3] it was 0.13 µg/mL; in data set [4], 0.31 µg/mL; in data set [5], 1.24 µg/mL; in data set [6], 0.25 µg/mL. For the same molecule, the CC50 in data set [2] turned out to be 25.5 µg/mL. Besides, the Stability entry in data set [7] was “Stable”.

The record behind these values is ChEMBL document CHEMBL3600321, “Synthesis and antifungal evaluation of head-to-head and head-to-tail bisamidine compounds” (Bioorg Med Chem, 2015).
